# High-throughput results from PubChem BioAssay.
# Hits are enriched below; roughly 4.5% of the tested compounds scored in any of these assays.
# GPR7 antag: blocks human GPR7 receptor signaling. inhibition, % at 4.4 µM. GPR7-expressing cells, fluorescence antagonist assay. 1.1% of 290,000 active. AID 1861. P48145; in the data active = inhibition above about 16%, passing the limit was not always enough;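 also: cells stimulated with the agonist NPW; 0% = agonist with vehicle and 100% = vehicle without agonist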
# CHO parental Ca: counter-screen: ATP calcium response change in parental CHO cells. parental CHO-K1, ATP-induced calcium, Fluo-8 fluorescence. inhibition, % at 5.6 µM. 0.63% of 330,000 active. AID 463079;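 active = inhibition above that plate's mean sample inhibition plus 3 SD, cut at about 26% in these data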;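 also: 0% = ATP-challenged DMSO wells and 100% = DMSO wells without ATP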
#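 Measured by: calcium-sensitive Fluo-8 fluorescence / Test system: CHO parental line / Controls: ATP-challenged DMSO wells low, unchallenged DMSO wells high / Measure: % inhibition / Compound: single nominal dose of 5.6 µM per compound / Replicates: single well per compound, no replicates / Reagent: ATP as calcium-mobilizing challenge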
# OX1R antag-1: human HCRTR1 antagonism; O43613; CHO/OX1R cells, Fluo-8 calcium fluorescence, orexin A; inhibition, % at 5 µM; 0.43% of 330,000 active; AID 434989;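 active = inhibition above its plate's threshold, mean inhibition of all tested compounds on the plate plus 3 SD, cut at about 37% in these data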;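 also: 0% = orexin A challenge wells and 100% = SB-334867-A antagonist wells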
# Target sequence (O43613 whole entry, looked up): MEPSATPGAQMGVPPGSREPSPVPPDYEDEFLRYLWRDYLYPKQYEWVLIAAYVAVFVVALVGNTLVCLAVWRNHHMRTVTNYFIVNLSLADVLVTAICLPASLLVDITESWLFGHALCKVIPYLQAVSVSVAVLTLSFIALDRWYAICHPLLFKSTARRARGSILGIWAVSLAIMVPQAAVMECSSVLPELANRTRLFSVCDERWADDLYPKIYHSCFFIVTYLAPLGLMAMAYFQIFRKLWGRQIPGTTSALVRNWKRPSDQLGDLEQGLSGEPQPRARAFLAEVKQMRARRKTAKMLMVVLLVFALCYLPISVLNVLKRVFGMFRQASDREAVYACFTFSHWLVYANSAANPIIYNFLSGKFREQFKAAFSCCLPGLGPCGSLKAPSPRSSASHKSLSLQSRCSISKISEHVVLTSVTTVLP
# OX1R antag-2: blocks the human orexin 1 receptor. O43613. OX1R-expressing cells, FRET antagonist read-out. inhibition, % at 6.6 µM. 1.8% of 330,000 active. AID 485270; in the data active = inhibition mostly above about 38%, no sharp cut-off; inactive = mostly below about 40%;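 also: 0% = agonist challenge alone and 100% = reference antagonist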
# TAAR1 agonist: human TAAR1 agonism; AID 624467; CHO RD-HGA16 TAAR1, Fluo-8 calcium fluorescence; vehicle wells 0%, saturating PEA agonist 100%; activation, % at 3 µM; 0.99% of 360,000 active;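 active = activation above the mean activation of all test compounds in the run plus 3 SD, cut at about 38% in these data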
#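 Test system: RD-HGA16 (CHO) cells co-expressing Gα16 and hTAAR1 / Benchmarks: DMSO vehicle as 0%, PEA at EC100 as 100% / Repeats: no replicates (n 1) / Measure: % activation from peak over basal fluorescence ratio, DMSO-to-PEA scaled / Timing: 17-24 h plating, Fluo-8 75 min 37 °C, 30 min RT / Technique: kinetic Fluo-8 calcium fluorescence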
# TAAR1 antagonist: antagonists of human TAAR1. Q96RJ0. CHO RD-HGA16 TAAR1, Fluo-8 calcium fluorescence, antagonist. inhibition, % at 3 µM. 1.5% of 360,000 active;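 active = inhibition above a per-plate cutoff, the mean inhibition of test compounds on that plate plus 3 SD, cut at about 49% in these data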;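 also: 0% = DMSO plus EC80 beta-PEA response and 100% = DMSO alone without agonist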
#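 System: CHO RD-HGA16 cells bearing hTAAR1. Reagent: EC80 β-phenethylamine stimulus. Schedule: seeding 17-24 h prior, 75-min 37 °C, 30-min RT dye loading. Signal: Fluo-8 intracellular calcium dye fluorescence, real-time kinetic reads. Read-out: % inhibition from peak post-agonist over basal fluorescence ratio. Benchmarks: vehicle wells and EC80 agonist wells. Replicates: n of 1.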
# nonsel antag count: nonselective antagonism, TAAR1 counter-screen | AID 651780 | counterscreen cell line, calcium fluorescence, antagonist mode | shares compounds with TAAR1 antagonist | 77% of 2,400 active | inhibition, % at 3 µM; in the data active = inhibition above about 22%;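 also: CHO-Ga16 host cells stimulated with ATP at an EC80 level; 0% = agonist EC80 plus vehicle and 100% = vehicle without agonist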
# TAAR1 ant conf: human TAAR1 antagonism, confirmed; inhibition, % at 3 µM; 40% of 2,400 active; TAAR1-expressing cells, fluorescence antagonist read-out; shares compounds with TAAR1 antagonist; AID 651785; in the data active = inhibition above about 49%;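 also: CHO-Ga16 host cells challenged with agonist PEA near its EC80; 0% = agonist at EC80 plus vehicle and 100% = vehicle with no agonist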
# Ga16 ag counter: nonselective Ga16 agonism, counter-screen | activation, % at 3 µM | 18% of 2,400 active | AID 651953 | shares compounds with TAAR1 antagonist | Ga16-expressing cells, calcium fluorescence, agonist counterscreen; in the data active = activation above about 12%;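 also: 0% = vehicle wells and 100% = saturating stimulus response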
# TAAR1 ag counter: activates human TAAR1 in antagonist counter-screen; shares compounds with TAAR1 antagonist; AID 651955; 2% of 2,400 active; activation, % at 3 µM; hTAAR1 cell line, fluorescence activation, agonist mode; in the data active = activation above about 37%;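 also: CHO cells stably expressing TAAR1 with calcium dye readout; 0% = DMSO vehicle and 100% = full agonist response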
# * marks the source's active call; other numbers are inactive results; / = not tested or not shown.
SMILES,GPR7 antag,CHO parental Ca,OX1R antag-1,OX1R antag-2,TAAR1 agonist,TAAR1 antagonist,nonsel antag count,TAAR1 ant conf,Ga16 ag counter,TAAR1 ag counter
O=C(CCN1C(=O)/C(=C/c2cccs2)SC1=S)Nc1cccc(O)c1,-3.0,-1.4,5.7,17.8,27.6,72.4*,46.7*,60.3*,15.6*,17.7
O=C(Nc1ccc([N+](=O)[O-])cc1NC(=O)c1ccccc1)c1ccccc1,/,/,/,/,6.4,57.2*,32.1*,43.5,7.1,6.6
CCOC(=O)C1=C(COC(=O)/C=C/c2cccc(Br)c2)NC(=O)NC1C (stereo not drawn),/,-25.8,12.9,8.5,24.1,58.5*,9.6,36.9,10.4,11.2
COC(=O)c1[nH]c2ccccc2c1NC(=O)CN1CCN(c2cccc(Cl)c2)CC1,-1.5,-10.9,2.3,-1.7,13.4,61.6*,30.4*,47.4,9.0,3.5
COC(=O)c1cccc(CC2(C)C(=O)Nc3ccc(OC(F)(F)F)cc32)c1 (stereo not drawn),/,/,/,/,-0.7,-40.1,/,/,/,/
C#CCN(C)Cc1ccccc1,-11.5,0.2,5.0,14.1,1.6,-11.4,/,/,/,/
Cc1ccc([C@H]2C(C(=O)O)=CC[C@@H](c3ccc(Cl)cc3)N2S(=O)(=O)c2ccccc2C)cc1,/,-12.1,21.5,31.1,/,/,/,/,/,/
O=[N+]([O-])c1cc(-n2cccc2)ccc1N1CCOCC1,-12.2,-9.4,2.8,20.7,13.1,59.6*,27.5*,39.9,10.3,10.9
O=C(Nc1ccccc1)c1cccc(-c2nnc(-c3ccccc3)o2)c1,-9.4,-22.1,-13.9,19.0,14.4,20.3,/,/,/,/
COc1ccc(NC(=O)c2ccc(-c3ccccc3)cc2)cc1S(=O)(=O)N1CCOCC1,0.0,-5.4,-1.8,17.1,16.4,86.5*,47.4*,60.9*,14.0*,8.9
COc1ccc(-n2ncc3c(N4CCN(Cc5ccccc5)CC4)ncnc32)cc1,-11.4,-11.1,-25.7,8.1,10.4,59.6*,27.6*,49.7*,8.1,4.6
Cc1c(C(=O)NCc2ccc3c(c2)cc(C)n3C)cccc1[N+](=O)[O-],-21.9,-4.7,-42.5,2.3,9.9,66.5*,30.4*,51.1*,7.5,7.6
[2H]c1c([2H])c([2H])c(-c2nc(N3CCCCCC3)sc2C(=O)c2ccccc2)c([2H])c1[2H],4.0,-11.3,0.3,10.6,14.7,61.9*,11.4,16.0,0.3,0.6
C#CCSc1nc(-c2cccs2)ccc1C#N,-6.6,-7.1,-13.7,45.0,14.5,7.0,/,/,/,/
Cc1ccc(CNC(=O)c2ccc(N(C)S(=O)(=O)c3ccccc3)cc2)cc1,-1.5,-15.8,-8.5,13.7,6.1,-24.4,/,/,/,/
O=C(c1cc(-c2ccncc2)nc2ccc(Cl)cc12)N1CCN(Cc2ccc3c(c2)OCO3)CC1,-2.4,-15.1,-15.1,3.8,19.6,58.5*,31.8*,53.1*,9.7,10.4
CCN(CC)c1ncnc2c1ncn2[C@H]1CN(Cc2ccc(OC)cc2)C[C@@H](CO)O1,/,/,/,/,-0.4,-21.7,/,/,/,/
O=C(c1cccs1)c1coc2ccc(O)c(CN3CCOCC3)c12,-4.5,-11.2,-23.5,14.6,-3.8,106.1*,2.4,5.0,1.8,2.6
CC(C)CNC(=S)NC(=O)c1csc([N+](=O)[O-])c1,1.2,-20.4,-21.9,15.2,-2.5,-6.5,/,/,/,/
Cc1ccn2cc(-c3cccc(NC(=O)C(C)C)c3)nc2c1,8.5,-6.5,-11.2,19.6,-0.3,-5.8,/,/,/,/
